{"source": "ChEMBL document CHEMBL1828562", "about": "“Aryl H-phosphonates 17: (N-aryl)phosphoramidates of pyrimidine nucleoside analogues and their synthesis, selected properties, and anti-HIV activity” (J Med Chem, 2011)", "key": {"[1]": {"assay": "Cytotoxicity against human CEM-T4 cells assessed as cell viability at 200 uM after 7 days by MTT assay", "type": "cell-based", "details": "cem-t4, 168 h", "outline": "(§1)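 CEM-T4 cells cultured at 37 °C, 5% CO2 in RPMI/10% FCS containing compound, with neat medium as control. After 7 days, MTT (5 mg/mL solution) added for 3 h at 37 °C. Cells centrifuged, supernatant removed, formazan dissolved in DMSO and read at 560 nm. CC50 and CC90 determined on mock-infected cells.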"}, "[2]": {"assay": "Selectivity index, ratio of CC50 for human CEM-T4 cells to EC50 for HIV1 infected human CEM-T4 cells", "type": "toxicity, cell-based", "details": "read-out: Ratio CC50/EC50", "outline": "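Selectivity index calculated as CC50/EC50, both measured in CEM-T4 cells, and rounded.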"}, "[3]": {"tested_on": "Human immunodeficiency virus 1", "assay": "Antiviral activity against HIV1 infected in human CEM-T4 cells assessed as reduction in viral protein p24 production preincubated for 24 hrs measured after 8 days by MTT assay", "type": "functional, organism-based", "details": "Human immunodeficiency virus 1, CEM-T4", "outline": "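CEM-T4 cells, 20000 per well in 200 μL, preincubated 24 h at 37 °C, 5% CO2 in RPMI/10% FCS containing compound at 0,001–20 μM. Cells then inoculated with a known amount of HIV. Viral p24 read after 8 days by the MTT method. Triplicate cultures per concentration.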"}, "[4]": {"assay": "Dissociation constant, pKa of the compound in aqueous solution", "type": "physicochemical"}, "[5]": {"assay": "Cytotoxicity against human CEM-T4 cells assessed as cell viability after 7 days by MTT assay", "type": "cell-based", "outline": "as §1"}, "[6]": {"assay": "Chemical stability of the compound in RPMI cell culture media assessed as half life at 2 mM", "type": "physicochemical", "outline": "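Compound at 2 mM incubated in RPMI/FBS 9:1 (v/v) at 37 °C. Decomposition followed by HPLC on a C18 column. Half-life calculated from the degradation course.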"}, "[7]": {"tested_on": "Human immunodeficiency virus 1", "assay": "Antiviral activity against HIV1 infected in human CEM/TK- cells assessed as inhibition of virus-induced cytopathogenicity", "type": "functional, organism-based"}, "[8]": {"assay": "Cytotoxicity against human CEM-T4 cells assessed as cell viability at 30 uM after 7 days by MTT assay", "type": "cell-based", "details": "cem-t4, 168 h", "outline": "as §1"}, "[9]": {"assay": "Cytotoxicity against human CEM-T4 cells assessed as cell viability at 50 uM after 7 days by MTT assay", "type": "cell-based", "details": "cem-t4, 168 h", "outline": "as §1"}, "[10]": {"tested_on": "Human immunodeficiency virus 1", "assay": "Antiviral activity against HIV1 infected in human CEM/TK+ cells assessed as inhibition of virus-induced cytopathogenicity", "type": "functional, organism-based"}, "[11]": {"assay": "Chemical stability of the compound in RPMI cell culture media assessed as compound decomposition by HPLC analysis in presence of human MT4 cells", "type": "ADME, cell-based", "outline": "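Compound incubated at 37 °C in RPMI cell culture medium in the presence of MT-4 cells. Degradation rate and decomposition products followed by HPLC on a C18 column.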"}, "[12]": {"target": "Human immunodeficiency virus type 1 reverse transcriptase (Human immunodeficiency virus 1) (UniProt Q72547)", "assay": "Inhibition of HIV1 recombinant reverse transcriptase at <= 3 uM preincubated for 5 mins measured after 1 hr by electrophoresis analysis", "outline": "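Recombinant HIV-1 RT preincubated 5 min at 45 °C with compound in 50 mM Tris-HCl pH 8.3, 75 mM KCl, 3 mM MgCl2, 10 mM DTT. Started with dNTPs (50 μM final) and run 60 min at 45 °C. Products resolved on 12% denaturing PAGE and imaged by autoradiography. Fully extended product quantified.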"}}, "note": "The source made the active and inactive calls. The rule behind the calls is not given here.", "data": [{"smiles": "Nc1ccncc1", "note": "[DALFAMPRIDINE]", "values": [{"measurement": "Activity", "setting": "[1]", "result": "Non-toxic"}, {"measurement": "selectivity ratio", "setting": "[2]", "result": "< 10"}, {"measurement": "EC50", "setting": "[3]", "result": "> 20000", "unit": "nM"}, {"measurement": "EC90", "setting": "[3]", "result": "> 20000", "unit": "nM"}, {"measurement": "pKa", "setting": "[4]", "result": 9.13}]}, {"smiles": "Cc1cn([C@H]2C[C@H](N=[N+]=[N-])[C@@H](COP(=O)(O)O)O2)c(=O)[nH]c1=O", "note": "[AZIDOTHYMIDINE MONOPHOSPHATE]", "values": [{"measurement": "selectivity ratio", "setting": "[2]", "result": 10000}, {"measurement": "EC50", "setting": "[3]", "result": 10, "unit": "nM"}, {"measurement": "CC50 at 168 h", "setting": "[5]", "result": 100000, "unit": "nM"}, {"measurement": "half-life at 2000 µM", "setting": "[6]", "result": 3.6, "unit": "h"}]}, {"smiles": "Nc1ccc(Cl)cc1", "note": "[4-CHLOROANILINE]", "values": [{"measurement": "pKa", "setting": "[4]", "result": 3.99}]}, {"smiles": "O=c1ccn([C@H]2CC[C@@H](COP(=O)(O)Nc3cccnc3)O2)c(=O)[nH]1", "values": [{"measurement": "inhibition", "setting": "[7]", "result": "inactive"}, {"measurement": "selectivity ratio", "setting": "[2]", "result": "< 3"}, {"measurement": "EC50", "setting": "[3]", "result": "> 10000", "unit": "nM"}, {"measurement": "EC90", "setting": "[3]", "result": "> 10000", "unit": "nM"}, {"measurement": "Activity", "setting": "[8]", "result": "Non-toxic"}, {"measurement": "half-life at 2000 µM", "setting": "[6]", "result": 27.9, "unit": "h"}]}, {"smiles": "O=c1ccn([C@H]2CC[C@@H](COP(=O)(O)Nc3ccncc3)O2)c(=O)[nH]1", "values": [{"measurement": "Activity", "setting": "[9]", "result": "Non-toxic"}, {"measurement": "inhibition", "setting": "[7]", "result": "inactive"}, {"measurement": "selectivity ratio", "setting": "[2]", "result": "> 250"}, {"measurement": "EC50", "setting": "[3]", "result": 200, "unit": "nM"}, {"measurement": "EC90", "setting": "[3]", "result": 1350, "unit": "nM"}, {"measurement": "pKa", "setting": "[4]", "result": "< 8"}, {"measurement": "half-life at 2000 µM", "setting": "[6]", "result": 32.1, "unit": "h"}]}, {"smiles": "COc1ccc(N)cc1", "values": [{"measurement": "pKa", "setting": "[4]", "result": 4.58}]}, {"smiles": "Nc1ccccn1", "note": "[2-AMINOPYRIDINE]", "values": [{"measurement": "Activity", "setting": "[1]", "result": "Non-toxic"}, {"measurement": "selectivity ratio", "setting": "[2]", "result": "< 10"}, {"measurement": "EC50", "setting": "[3]", "result": "> 20000", "unit": "nM"}, {"measurement": "EC90", "setting": "[3]", "result": "> 20000", "unit": "nM"}]}, {"smiles": "O=c1ccn([C@H]2CC[C@@H](COP(=O)(O)Nc3ccccc3)O2)c(=O)[nH]1", "values": [{"measurement": "inhibition", "setting": "[7]", "result": "inactive"}]}, {"smiles": "Nc1cccnc1", "values": [{"measurement": "Activity", "setting": "[1]", "result": "Non-toxic"}, {"measurement": "selectivity ratio", "setting": "[2]", "result": "< 10"}, {"measurement": "EC50", "setting": "[3]", "result": "> 20000", "unit": "nM"}, {"measurement": "EC90", "setting": "[3]", "result": "> 20000", "unit": "nM"}, {"measurement": "pKa", "setting": "[4]", "result": 6.03}]}, {"smiles": "CCN(CC)CC.Cc1cn([C@H]2C[C@H](N=[N+]=[N-])[C@@H](COP(=O)(O)Nc3ccccc3)O2)c(=O)[nH]c1=O", "values": [{"measurement": "inhibition", "setting": "[7]", "result": "inactive"}, {"measurement": "selectivity ratio", "setting": "[2]", "result": "> 300"}, {"measurement": "EC50", "setting": "[3]", "result": 600, "unit": "nM"}, {"measurement": "EC90", "setting": "[3]", "result": "> 10000", "unit": "nM"}, {"measurement": "CC50 at 168 h", "setting": "[5]", "result": "> 200000", "unit": "nM"}, {"measurement": "CC90 at 168 h", "setting": "[5]", "result": "> 200000", "unit": "nM"}, {"measurement": "half-life at 2000 µM", "setting": "[6]", "result": "> 120", "unit": "h"}]}, {"smiles": "Cc1cn([C@H]2C[C@H](N=[N+]=[N-])[C@@H](CO)O2)c(=O)[nH]c1=O", "note": "[ZIDOVUDINE]", "values": [{"measurement": "selectivity ratio", "setting": "[2]", "result": "> 100000"}, {"measurement": "EC50", "setting": "[3]", "result": "< 2", "unit": "nM"}, {"measurement": "EC90", "setting": "[3]", "result": 5, "unit": "nM"}, {"measurement": "CC50 at 168 h", "setting": "[5]", "result": "> 200000", "unit": "nM"}, {"measurement": "CC90 at 168 h", "setting": "[5]", "result": "> 200000", "unit": "nM"}]}, {"smiles": "Cc1cn([C@H]2C[C@H](N=[N+]=[N-])[C@@H](COP(=O)(O)Nc3ccncc3)O2)c(=O)[nH]c1=O", "values": [{"measurement": "inhibition", "setting": "[10]", "result": "Active"}, {"measurement": "inhibition", "setting": "[7]", "result": "inactive"}, {"measurement": "Activity", "setting": "[1]", "result": "Non-toxic"}, {"measurement": "selectivity ratio", "setting": "[2]", "result": "> 182000"}, {"measurement": "EC50", "setting": "[3]", "result": 1.1, "unit": "nM"}, {"measurement": "EC90", "setting": "[3]", "result": 6, "unit": "nM"}, {"measurement": "pKa", "setting": "[4]", "result": "< 8"}, {"measurement": "half-life at 2000 µM", "setting": "[6]", "result": "> 120", "unit": "h"}, {"measurement": "Stability", "setting": "[11]", "result": "Stable"}, {"measurement": "inhibition", "setting": "[12]", "result": "inactive"}]}, {"smiles": "CCN(CC)CC.Cc1cn([C@H]2C[C@H](N=[N+]=[N-])[C@@H](COP(=O)(O)Nc3ccc(Cl)cc3)O2)c(=O)[nH]c1=O", "values": [{"measurement": "inhibition", "setting": "[7]", "result": "inactive"}, {"measurement": "selectivity ratio", "setting": "[2]", "result": 14500}, {"measurement": "EC50", "setting": "[3]", "result": 20, "unit": "nM"}, {"measurement": "EC90", "setting": "[3]", "result": 100, "unit": "nM"}, {"measurement": "CC50 at 168 h", "setting": "[5]", "result": 290000, "unit": "nM"}, {"measurement": "CC90 at 168 h", "setting": "[5]", "result": 360000, "unit": "nM"}, {"measurement": "half-life at 2000 µM", "setting": "[6]", "result": "> 120", "unit": "h"}]}, {"smiles": "Cc1cn([C@H]2C[C@H](N=[N+]=[N-])[C@@H](COP(=O)(O)Nc3cccnc3)O2)c(=O)[nH]c1=O", "values": [{"measurement": "inhibition", "setting": "[10]", "result": "Active"}, {"measurement": "inhibition", "setting": "[7]", "result": "inactive"}, {"measurement": "Activity", "setting": "[1]", "result": "Non-toxic"}, {"measurement": "selectivity ratio", "setting": "[2]", "result": "> 87000"}, {"measurement": "EC50", "setting": "[3]", "result": 2.3, "unit": "nM"}, {"measurement": "EC90", "setting": "[3]", "result": 9, "unit": "nM"}, {"measurement": "half-life at 2000 µM", "setting": "[6]", "result": 73.3, "unit": "h"}, {"measurement": "Stability", "setting": "[11]", "result": "Stable"}, {"measurement": "inhibition", "setting": "[12]", "result": "inactive"}]}]}
